{"source": "ChEMBL document CHEMBL3425463", "about": "“The quassinoid isobrucein B reduces inflammatory hyperalgesia and cytokine production by post-transcriptional modulation” (J Nat Prod, 2015)", "key": {"Mus musculus [1]": {"system": "Mus musculus", "assay": "Inhibition of protein synthesis in carrageenan-induced mechanical inflammatory hyperalgesia male C57BL/6 mouse model assessed as inhibition of TNF production in inflamed tissue at 20 mg/kg, sc […] challenge and measured after 3 hrs by ELISA", "assay_type": "functional, organism-based", "set-up": "dose 20 mg/kg"}, "RAW264.7 [2]": {"system": "RAW264.7", "assay": "Inhibition of luminescence emission in mouse RAW264.7 cells transfected with luciferase plasmid containing universal promoter PKG at 70 uM after 6 hrs by luciferase reporter gene assay", "assay_type": "functional, cell-based", "procedure,_shortened": "(§1)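 RAW 264.7 cells (5 × 10^5/well) in RPMI-1640 with 2% FBS, transfected with a PGK-promoter luciferase plasmid (1 μg/well) for 6 h at 37 °C, 5% CO2. Then treated 6 h with drug, dexamethasone 1 mM, pyrrolidine dithiocarbamate 500 μM or cycloheximide 70 μM. Cells lysed in Tris/NaCl/Tween buffer, pH 7.5, and luminescence read.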"}, "Mus musculus [3]": {"system": "Mus musculus", "assay": "Inhibition of protein synthesis in carrageenan-induced mechanical inflammatory hyperalgesia male C57BL/6 mouse model assessed as inhibition of IL-1beta production in inflamed tissue at 20 mg/kg, sc […] challenge and measured after 3 hrs by ELISA", "assay_type": "functional, organism-based", "set-up": "dose 20 mg/kg"}, "RAW264.7 [4]": {"system": "RAW264.7", "assay": "Inhibition of luminescence emission in mouse RAW264.7 cells transfected with luciferase plasmid containing universal promoter PKG at 1 mM after 6 hrs by luciferase reporter gene assay", "assay_type": "functional, cell-based", "procedure,_shortened": "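RAW 264.7 cells (5 × 10^5/well) in RPMI-1640 with 2% FBS were transfected with pmirGLO dual-luciferase plasmid (1 μg/well, PGK universal promoter) by FuGene 6 for 6 h at 37 °C, 5% CO2. Compound was added ([…] as printed) and incubated 6 h. Cells were lysed in TNT buffer, and luciferin luminescence was read. Controls: dexamethasone, PDTC, cycloheximide.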"}, "RAW264.7 [5]": {"system": "RAW264.7", "assay": "Antiinflammatory activity against mouse RAW264.7 cells assessed as reduction of LPS-induced TNF mRNA expression cells at 1 mM treated 30 mins before LPS challenge measured after 3 hrs by qRT-PCR analysis", "assay_type": "functional, cell-based", "procedure,_shortened": "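RAW 264.7 macrophages (1.5 × 10^6 cells/well) in supplemented RPMI-1640 were pretreated with vehicle, test compound or dexamethasone (1 mM) before LPS stimulation. Cells were lysed in TRIzol, and TNF mRNA was measured by quantitative real-time PCR with GAPDH primers. Stock in DMSO diluted in RPMI-1640, final DMSO ≤0.5%.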"}, "RAW264.7 [6]": {"system": "RAW264.7", "assay": "Inhibition of luminescence emission in mouse RAW264.7 cells transfected with luciferase plasmid containing universal promoter PKG at 500 uM after 6 hrs by luciferase reporter gene assay", "assay_type": "functional, cell-based", "procedure,_shortened": "as §1"}, "Mus musculus [7]": {"system": "Mus musculus", "assay": "Antiinflammatory activity in carrageenan-induced mechanical inflammatory hyperalgesia male C57BL/6 mouse model assessed as inhibition of TNF level production in inflamed tissue at 5 mg/kg, […] and measured after 3 hrs", "assay_type": "functional, organism-based", "set-up": "dose 5 mg/kg"}, "RAW264.7 [8]": {"system": "RAW264.7", "assay": "Antiinflammatory activity against mouse RAW264.7 cells assessed as reduction of LPS-induced TNF production compound pretreated 30 mins of LPS challenge measured after 4 hrs by ELISA", "assay_type": "functional, cell-based"}, "[9]": {"system": "peritoneal macrophages (Mus musculus)", "assay": "Cytotoxicity against mouse peritoneal macrophages assessed as cell viability at 0.001 to 10 uM pretreated 30 mins by MTT assay in presence of LPS"}, "Mus musculus [10]": {"system": "Mus musculus", "assay": "Antiinflammatory activity in carrageenan-induced mechanical inflammatory hyperalgesia male C57BL/6 mouse model assessed as inhibition of KC/CXCL1 production in inflamed tissue at 5 mg/kg, […] and measured after 3 hrs", "assay_type": "functional, organism-based", "set-up": "dose 5 mg/kg"}, "RAW264.7 [11]": {"system": "RAW264.7", "assay": "Inhibition of PMA-induced NF-kappaB activation in mouse RAW264.7 cells assessed as reduction luminescence emission at 0.001 to 10 uM pretreated 30 mins before LPS challenge measured after 4 hrs by luciferase reporter gene assay", "assay_type": "cell-based", "procedure,_shortened": "(§2)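 RAW 264.7 NF-κB-luciferase reporter cells pretreated 30 min (0.001−10 μM) before stimulus: LPS 1 μg/mL, PGN 10 μg/mL, TNF 10 ng/mL or PMA 1 μg/mL. Cells lysed at 4 h; luciferin added, luminescence read. Expressed relative to stimulus alone set at 100%. Dexamethasone 1 mM control. n = 4–5.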"}, "RAW264.7 [12]": {"system": "RAW264.7", "assay": "Antiinflammatory activity against mouse RAW264.7 cells assessed as reduction of LPS-induced TNF mRNA expression cells at 10 uM treated 30 mins before LPS challenge measured after 3 hrs by qRT-PCR analysis", "assay_type": "functional, cell-based"}, "RAW264.7 [13]": {"system": "RAW264.7", "assay": "Antiinflammatory activity against mouse RAW264.7 cells assessed as reduction of LPS-induced IL-1beta production compound pretreated 30 mins of LPS challenge measured after 4 hrs by ELISA", "assay_type": "functional, cell-based"}, "RAW264.7 [14]": {"system": "RAW264.7", "assay": "Inhibition of LPS-induced NF-kappaB activation in mouse RAW264.7 cells assessed as reduction luminescence emission at 0.001 to 10 uM pretreated 30 mins before LPS challenge measured after 4 hrs by luciferase reporter gene assay", "assay_type": "cell-based", "procedure,_shortened": "as §2"}, "RAW264.7 [15]": {"system": "RAW264.7", "assay": "Inhibition of LPS-induced NF-kappaB p65 translocation into nucleus in mouse RAW264.7 cells at 10 uM treated 30 mins before LPS challenge by Western blot analysis", "assay_type": "cell-based", "procedure,_shortened": "(§3)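 RAW 264.7 cells treated before LPS. Cytoplasmic and nuclear fractions made by hypotonic/high-salt (420 mM NaCl) lysis; Bradford protein assay; 12% SDS-PAGE. Blots: IκB-α (1:1000) on cytoplasmic and p65 (1:300) on nuclear extracts, ECL detection. Nucleophosmin and actin as fraction markers; bands normalized to medium control.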"}, "RAW264.7 [16]": {"system": "RAW264.7", "assay": "Inhibition of TNF-induced NF-kappaB activation in mouse RAW264.7 cells assessed as reduction luminescence emission at 0.001 to 10 uM pretreated 30 mins before LPS challenge measured after 4 hrs by luciferase reporter gene assay", "assay_type": "cell-based", "procedure,_shortened": "as §2"}, "RAW264.7 [17]": {"system": "RAW264.7", "assay": "Inhibition of NF-kappaB-mediated IkappaBalpha degradation in LPS-induced mouse RAW264.7 cells at 10 uM treated 30 mins before LPS challenge by Western blot analysis", "assay_type": "cell-based", "procedure,_shortened": "as §3"}, "Mus musculus [18]": {"system": "Mus musculus", "assay": "Antihyperalgesic activity in male C57BL/6 mouse assessed as reduction in carrageenan-induced mechanical inflammatory hyperalgesia at 5 mg/kg, […] and measured after 3 hrs", "assay_type": "functional, organism-based", "set-up": "dose 5 mg/kg"}, "Mus musculus [19]": {"system": "Mus musculus", "assay": "Antihyperalgesic activity in sc dosed male C57BL/6 mouse assessed as reduction in carrageenan-induced mechanical inflammatory hyperalgesia […] and measured after 3 hrs", "assay_type": "functional, organism-based"}, "Mus musculus [20]": {"system": "Mus musculus", "assay": "Antiinflammatory activity in carrageenan-induced mechanical inflammatory hyperalgesia male C57BL/6 mouse model assessed as inhibition of IL-1beta production in inflamed tissue at 5 mg/kg, […] and measured after 3 hrs", "assay_type": "functional, organism-based", "set-up": "dose 5 mg/kg"}, "RAW264.7 [21]": {"system": "RAW264.7", "assay": "Antiinflammatory activity against mouse RAW264.7 cells assessed as reduction of LPS-induced KC/CXCL1 production compound pretreated 30 mins of LPS challenge measured after 4 hrs by ELISA", "assay_type": "functional, cell-based"}, "RAW264.7 [22]": {"system": "RAW264.7", "assay": "Inhibition of luminescence emission in mouse RAW264.7 cells transfected with luciferase plasmid containing universal promoter PKG at 0.1 to 10 uM after 6 hrs by luciferase reporter gene assay", "assay_type": "functional, cell-based", "procedure,_shortened": "as §1"}, "RAW264.7 [23]": {"system": "RAW264.7", "assay": "Inhibition of PGN-induced NF-kappaB activation in mouse RAW264.7 cells assessed as reduction luminescence emission at 0.001 to 10 uM pretreated 30 mins before LPS challenge measured after 4 hrs by luciferase reporter gene assay", "assay_type": "cell-based", "procedure,_shortened": "as §2"}}, "note": "Calls of active or inactive are those of the source. No cut-off for these calls is given here."}
{"molecule": "C[C@@H]1C[C@@H]([C@H](O)CC2CC(=O)NC(=O)C2)C(=O)[C@@H](C)C1", "values": [{"measurement": "inhibition", "setting": "Mus musculus [1]", "result": "inactive"}, {"measurement": "inhibition", "setting": "RAW264.7 [2]", "result": "Active"}, {"measurement": "inhibition", "setting": "Mus musculus [3]", "result": "Active"}]}
{"molecule": "C[C@@H]1C[C@H]2[C@@H]3CCC4=CC(=O)C=C[C@]4(C)[C@@]3(F)[C@@H](O)C[C@]2(C)[C@@]1(O)C(=O)CO", "values": [{"measurement": "inhibition", "setting": "RAW264.7 [4]", "result": "inactive"}, {"measurement": "inhibition", "setting": "RAW264.7 [5]", "result": "Active"}]}
{"molecule": "S=C(S)N1CCCC1", "values": [{"measurement": "inhibition", "setting": "RAW264.7 [6]", "result": "inactive"}]}
{"molecule": "COC(=O)[C@@]12OC[C@]34[C@H]([C@@H](O)[C@@H]1O)[C@@]1(C)[C@H](O)C(=O)C=C(C)[C@@H]1C[C@H]3OC(=O)[C@H](OC(C)=O)[C@@H]24", "note": "[ISOBRUCEIN B]", "values": [{"measurement": "inhibition", "setting": "Mus musculus [7]", "result": "inactive"}, {"measurement": "inhibition", "setting": "RAW264.7 [8]", "result": "Active"}, {"measurement": "Activity", "setting": "[9]", "result": "Non-toxic"}, {"measurement": "inhibition", "setting": "Mus musculus [10]", "result": "Active"}, {"measurement": "inhibition", "setting": "RAW264.7 [11]", "result": "Dose-dependent effect"}, {"measurement": "inhibition", "setting": "RAW264.7 [12]", "result": "inactive"}, {"measurement": "inhibition", "setting": "RAW264.7 [13]", "result": "Active"}, {"measurement": "inhibition", "setting": "RAW264.7 [14]", "result": "Dose-dependent effect"}, {"measurement": "Activity", "setting": "RAW264.7 [15]", "result": "inactive"}, {"measurement": "inhibition", "setting": "RAW264.7 [16]", "result": "Dose-dependent effect"}, {"measurement": "Activity", "setting": "RAW264.7 [17]", "result": "inactive"}, {"measurement": "inhibition", "setting": "Mus musculus [18]", "result": "Active"}, {"measurement": "Activity", "setting": "Mus musculus [19]", "result": "Dose-dependent effect"}, {"measurement": "inhibition", "setting": "Mus musculus [20]", "result": "Active"}, {"measurement": "inhibition", "setting": "RAW264.7 [21]", "result": "Active"}, {"measurement": "inhibition", "setting": "RAW264.7 [22]", "result": "Active"}, {"measurement": "inhibition", "setting": "RAW264.7 [23]", "result": "Dose-dependent effect"}]}
